“Also recorded” adds a separate entry of the source. Like-named read-outs stand apart in the source and are kept apart here. Values belong to the compound of their own block, whether it stands above or below them.
How the values were obtained:
[1] = system: bovine pancreatic trypsin; details: concentrations up to 200 μM; cited from earlier work
C1s-2SP = target: T1, C1s-2SP (Homo sapiens, UniProt P09871); assay: C1s-2SP chromogenic ZGR cleavage assay; format: biochemical; details: for C1s-2SP activity (initial velocity of ZGR cleavage): 100 μM compound, single-concentration screen, compared with mean of library; for loss of activity compared to A1: Ki against human C1s-2SP relative to A1
T1 sequence (P09871 357-423 limits assumed): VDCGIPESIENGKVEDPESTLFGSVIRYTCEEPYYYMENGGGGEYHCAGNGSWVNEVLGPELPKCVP
T1 sequence (P09871 438-688 limits assumed): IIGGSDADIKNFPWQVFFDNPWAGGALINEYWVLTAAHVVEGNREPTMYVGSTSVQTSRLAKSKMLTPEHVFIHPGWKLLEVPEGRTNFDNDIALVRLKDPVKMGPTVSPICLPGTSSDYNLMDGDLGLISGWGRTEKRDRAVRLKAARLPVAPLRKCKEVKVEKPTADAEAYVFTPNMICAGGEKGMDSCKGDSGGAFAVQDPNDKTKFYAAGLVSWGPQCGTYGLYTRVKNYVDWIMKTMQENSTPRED
How it was run: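 Recombinant human C1s-2SP was expressed in E. coli BL21(DE3), purified by denaturing IMAC, refolded in glutathione redox buffer and isolated by gel filtration. The enzyme (2.4 nM) was run at 25 °C in 50 mM HEPES pH 7.4, 140 mM NaCl, 0.005% Tween-20, 5% DMSO, 0.44 mM DTNB. ZGR initial velocities were read on a 4×5 grid (~0.2–1.2 x Km; inhibitor 0–~2.6 x Ki), n = 3, with a global competitive fit.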

[2] = target: T2, C1r purified from human serum (Homo sapiens, UniProt P00736); assay: C1r chromogenic ZGR assay; format: biochemical
T2 sequence (P00736 18-463 limits assumed): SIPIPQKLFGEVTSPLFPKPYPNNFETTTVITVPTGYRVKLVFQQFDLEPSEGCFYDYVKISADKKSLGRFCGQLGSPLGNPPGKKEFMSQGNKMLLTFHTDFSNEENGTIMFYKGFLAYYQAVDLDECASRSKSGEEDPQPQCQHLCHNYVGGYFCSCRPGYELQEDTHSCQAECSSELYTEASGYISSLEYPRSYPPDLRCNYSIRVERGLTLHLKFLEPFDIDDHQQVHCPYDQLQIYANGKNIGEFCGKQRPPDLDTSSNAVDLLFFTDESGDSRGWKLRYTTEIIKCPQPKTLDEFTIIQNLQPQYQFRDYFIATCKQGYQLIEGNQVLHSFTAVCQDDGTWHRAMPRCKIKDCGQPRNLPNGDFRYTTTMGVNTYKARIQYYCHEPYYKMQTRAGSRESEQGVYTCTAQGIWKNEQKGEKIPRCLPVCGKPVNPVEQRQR
T2 sequence (P00736 464-705 limits assumed): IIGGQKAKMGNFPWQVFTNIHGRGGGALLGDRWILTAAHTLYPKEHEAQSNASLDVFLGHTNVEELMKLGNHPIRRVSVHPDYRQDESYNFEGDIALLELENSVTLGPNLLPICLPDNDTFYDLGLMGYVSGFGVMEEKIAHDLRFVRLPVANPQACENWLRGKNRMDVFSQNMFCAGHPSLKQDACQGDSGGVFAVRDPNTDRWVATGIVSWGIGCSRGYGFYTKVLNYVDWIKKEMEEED
How it was run: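 Human serum-derived C1r (10 nM) at 25 °C in 50 mM HEPES pH 7.4, 140 mM NaCl, 0.005% Tween-20, 10% DMSO, with 0.44 mM DTNB as indicator. Initial velocities of Z-Gly-Arg-thiobenzyl ester (ZGR) hydrolysis were read at four ZGR levels (~0.1–0.7 x Km) × five inhibitor levels (0–~0.8 x Ki) in microplates. Data (n = 3) were globally fit to a competitive inhibition model.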

Factor Xa = Factor Xa chromogenic ZGR assay; format: biochemical; details: inhibitor 0 to 226 μM
How it was run: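 Buffer: 50 mM HEPES pH 7.4, 140 mM NaCl, 0.025% Tween-20, 5% DMSO, with 0.59 mM DTNB indicator. Thiol release was read chromogenically in microplates.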

[3] = target: T3, C1s purified from human serum (Homo sapiens, UniProt P09871); assay: Native C1s chromogenic ZGR assay; format: biochemical
T3 sequence (P09871 16-437 limits assumed): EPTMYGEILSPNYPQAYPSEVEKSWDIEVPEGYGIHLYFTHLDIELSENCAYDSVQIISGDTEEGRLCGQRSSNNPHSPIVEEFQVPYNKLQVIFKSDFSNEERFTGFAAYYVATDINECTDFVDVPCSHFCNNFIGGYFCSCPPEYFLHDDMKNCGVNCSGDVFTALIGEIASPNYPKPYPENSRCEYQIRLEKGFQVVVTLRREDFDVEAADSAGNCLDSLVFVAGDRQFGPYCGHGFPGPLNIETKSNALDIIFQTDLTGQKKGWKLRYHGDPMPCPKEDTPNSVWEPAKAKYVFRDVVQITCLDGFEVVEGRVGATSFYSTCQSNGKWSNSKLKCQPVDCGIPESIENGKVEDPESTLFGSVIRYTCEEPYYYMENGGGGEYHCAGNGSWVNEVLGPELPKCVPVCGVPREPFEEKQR
T3 sequence (P09871 438-688 limits assumed): T1 sequence (P09871 438-688 limits assumed)

classical pathway (CP) = assay: CP-specific ELISA; format: biochemical, human; details: for C4b deposition (CP activity): 100 μM compound, single-concentration screen, 2% human serum
How it was run: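 Wells coated with human IgM received 2% (v/v) complement-preserved human serum with a two-fold test compound series (100–3.1 μM) in HBS++ plus 0.1% gelatin, 1 h at 37 °C. After TBS-T washes, deposited C4b was detected with mouse anti-C4b mAb and HRP anti-mouse IgG. Signals were normalized to uninhibited and serum-free controls. Triplicates were fit to a four-parameter dose-response model.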

[4] = system: CP activation by heparin-induced immune complexes; assay: CP activation by heparin-induced immune complexes in whole blood; format: cell-based, human; details: highest concentration examined (series 1,000 – 10 μM)
How it was run: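 Healthy-donor whole blood was anticoagulated with ACD (1.4 mL per 8.6 mL blood). It was preincubated 30 min at room temperature with buffer, test compound (1000–10 μM) or B. miyamotoi FbpA-C/FbpB-C control proteins (100 μg/mL). Anti-PF4/heparin antibody KKO (50 μg/mL), PF4 (25 μg/mL) and heparin (1 U/mL) were then added, 30 min at 37 °C. Plasma was quenched with 10 mM EDTA, and C5a was measured by sandwich ELISA.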

C1s = target: T4, C1s (Homo sapiens, UniProt P09871); assay: Cleavage of C2 by C1s; format: biochemical
T4 sequence (P09871 16-437 limits assumed): T3 sequence (P09871 16-437 limits assumed)
T4 sequence (P09871 438-688 limits assumed): T1 sequence (P09871 438-688 limits assumed)
How it was run: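 Serum-derived activated C1s (6.25 nM) was mixed with a two-fold test compound series (100–1.56 μM) in HBS++ and C2 was added (0.5 mg/mL stock), 1 h at 37 °C. Products were separated by SDS-PAGE with Coomassie staining. C2b band density was corrected for total C2 and normalized to a C1s + C2 control. Triplicates were fit to a four-parameter dose-response model.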

Aqueous solubility = format: physicochemical; details: water
mouse C1s-2SP = target: T5, mouse C1s-2SP (Mus musculus, UniProt Q8CG14); assay: Mouse C1s-2SP chromogenic ZGR assay; format: biochemical
T5 sequence (Q8CG14 357-423 limits assumed): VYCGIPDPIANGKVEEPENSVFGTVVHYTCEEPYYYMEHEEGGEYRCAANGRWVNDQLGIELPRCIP
T5 sequence (Q8CG14 438-688 limits assumed): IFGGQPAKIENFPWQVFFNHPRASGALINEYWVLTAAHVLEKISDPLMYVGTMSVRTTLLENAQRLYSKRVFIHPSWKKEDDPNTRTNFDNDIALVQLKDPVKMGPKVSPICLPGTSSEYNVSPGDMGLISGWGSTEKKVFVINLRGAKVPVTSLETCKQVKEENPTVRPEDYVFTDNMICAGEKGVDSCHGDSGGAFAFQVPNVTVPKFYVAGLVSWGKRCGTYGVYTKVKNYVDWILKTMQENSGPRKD
How it was run: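 Recombinant mouse C1s-2SP (2.5 nM) was tested at 25 °C in 50 mM HEPES pH 7.4, 140 mM NaCl, 0.005% Tween-20, 5% DMSO, 0.44 mM DTNB. ZGR initial velocities were measured at four substrate levels (~2.3–9.4 x Km) and five inhibitor levels (0–~8.4 x Ki). Triplicate data were globally fit to a competitive inhibition model.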

lectin pathway (LP) = assay: LP ELISA; format: biochemical, human; details: 100 μM A1, C1q-depleted serum, mannan-coated plates
Neutrophil Elastase = assay: Neutrophil elastase chromogenic assay; format: biochemical, human; details: inhibitor 0 to 29.4 μM
How it was run: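 Neutrophil elastase purified from human sputum (6.9 nM) was run at 25 °C with inhibitor 0–29.4 μM and fixed 52 μM methoxysuccinyl-Ala-Ala-Pro-Val-p-nitroanilide (ε400 = 12.3 mM−1 cm−1). Buffer: 50 mM HEPES pH 7.4, 140 mM NaCl, 0.05% Tween-20. Microplate chromogenic read-out.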

Cathepsin-G = assay: Cathepsin G chromogenic assay; format: biochemical, human; details: inhibitor 0 to 29.4 μM; data not shown
How it was run: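 Cathepsin G (9.5 nM) was assayed at 25 °C with inhibitor 0–29.4 μM and fixed 0.92 mM succinyl-Ala-Ala-Pro-Phe-p-nitroanilide (ε400 = 12.3 mM−1 cm−1). Buffer: 50 mM HEPES pH 7.4, 140 mM NaCl, 0.025% Tween-20, 20.7% DMSO. Microplate chromogenic read-out.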

thrombin = thrombin (Homo sapiens, UniProt P00734); assay: Thrombin chromogenic ZGR assay; format: biochemical
How it was run: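 Serum-purified activated thrombin (2.7 nM) was assayed at 25 °C in 50 mM HEPES pH 7.4, 140 mM NaCl, 0.005% Tween-20, 5% DMSO with 0.59 mM DTNB. Initial ZGR hydrolysis rates were measured at four ZGR levels (~Km–9 x Km) × five inhibitor levels (0–~3.4 x Ki). Triplicate data were globally fit to a competitive inhibition model.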

[5] = recombinant human C1s-2SP, competitive inhibition model

Compound: N=C(N)Nc1ccc(C(=O)O)cc1 [4-guanidinobenzoic acid]
inhibition of trypsin [1]: failed to inhibit trypsin

Compound: O=C(COC(=O)Cn1cnc2scc(-c3cccs3)c2c1=O)Nc1ccc(O)cc1 [B5]
C4b deposition (CP activity) (classical pathway (CP)): reduced C4b deposition to less than two standard deviations below the mean

Compound: N=C(N)c1ccc(N2CCN(c3cccc(F)c3)CC2)nc1 [meta-fluorine A1 analog]
Ki (C1s-2SP; [5]): 19.5 µM

Compound: Cc1cccc(N2CCN(c3ccc(C(=N)N)cn3)CC2)c1 [meta-methyl A1 analog]
Ki (C1s-2SP; [5]): 22.6 µM

Compound: N=C(N)c1ccc(N2CCN(c3ccc(Cl)cc3)CC2)nc1 [para-chlorine A1 analog]
loss of activity compared to A1 (C1s-2SP): > 10 fold

Compound: N=C(N)c1ccc(N2CCN(c3ccc(F)cc3)CC2)nc1 [para-fluorine A1 analog]
loss of activity compared to A1 (C1s-2SP): > 10 fold

Compound: N=C(N)c1cccnc1 [pyridine-3-carboximidamide, reference compound]
inhibition of C1s ([3]; concentrations approaching ~375 μM, data not shown): failed to detect such inhibition

Now from value to compound, other results behind:

Ki (C1s-2SP): 8.5 µM | Ki [2]: 842 µM | selectivity C1s over C1r ([2]; ratio of Ki values): ~ 145 fold | Ki [3]: 5.8 µM | IC50 (classical pathway (CP); CP ELISA, C4b deposition, A1 100 – 3.1 μM): 22 µM | IC50 (C1s): ~85 µM | solubility (Aqueous solubility): ≥ 10 mM | Ki (mouse C1s-2SP): 24.6 µM | Ki (thrombin): 51.2 µM
Compound: N=C(N)c1ccc(N2CCN(c3ccccc3)CC2)nc1 [A1, 6-(4-phenylpiperazin-1-yl)pyridine-3-carboximidamide]
inhibition of Factor Xa (Factor Xa): did not inhibit | C4b deposition (CP activity) (classical pathway (CP)): reduced C4b deposition to less than two standard deviations below the mean; also recorded: essentially complete inhibition of C4b deposition | inhibition of C5a generation [4]: ~ 75% | activity against the LP (lectin pathway (LP)): relatively weak activity against the LP compared to the CP | inhibition of Neutrophil Elastase (Neutrophil Elastase): did not inhibit | inhibition of Cathepsin-G (Cathepsin-G): did not inhibit

C1s-2SP activity (initial velocity of ZGR cleavage) (C1s-2SP): failed to inhibit C1s enzyme activity
Compound: I.NC(N)=NCc1ccc(CN2CCc3ccccc32)cc1 [D4]

C1s-2SP activity (initial velocity of ZGR cleavage) (C1s-2SP): failed to inhibit C1s enzyme activity
Compound: COc1ccc(CCNC(N)=NCc2ccc(OCCC(C)C)c(OC)c2)cc1.I [D10]

C1s-2SP activity (initial velocity of ZGR cleavage) (C1s-2SP): failed to inhibit C1s enzyme activity
Compound: Cl.Cl.NC(N)=NCCCN(Cc1ccc(-c2ccccc2)cc1)S(=O)(=O)CCCN=C(N)N [F2]

C1s-2SP activity (initial velocity of ZGR cleavage) (C1s-2SP): failed to inhibit C1s enzyme activity
Compound: COc1cccc(Oc2ccc(CN=C(N)Nc3ccccc3)cn2)c1.I [H1]

C1s-2SP activity (initial velocity of ZGR cleavage) (C1s-2SP): failed to inhibit C1s enzyme activity
Compound: O=C(CSc1ncnc2sc(-c3ccccc3)cc12)NC(Cc1c[nH]c2ccccc12)C(=O)O (stereo not drawn) [H9]

From article PMC10872613 (Journal of immunology (Baltimore, Md. : 1950), 2024)
